Bioassay records deposited in PubChem by several laboratories.
Hits are enriched below; roughly 1.4% of the tested compounds scored in any of these assays.
CHT PAM: allosterically activates the human high affinity choline transporter. Q9GZV3. CHT-expressing cells, membrane potential dye, choline EC20; stronger effect = higher value; LV-AA mutant CHT in HEK293 cells. B-score at 10 µM. 310,000 compounds, 0.49% hits;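 active = initial fluorescence not abnormally high and integrated response B-score, plate-corrected, over 3 SD above library mean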
ABCB6 inh 2: human ABCB6 transporter inhibition; K562-ABCB6 porphyrin accumulation, flow cytometry, 1 h; stronger effect = lower value; fluorescence ratio to DMSO, % at 10 µM; 360,000 compounds, 0.19% hits; AID 602162; Q9NP58;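 active = fluorescence ratio to DMSO below 75%, the collection mean minus 3 SD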;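 also: signal is porphyrin accumulated inside mitochondria; 100% equals median channel fluorescence of DMSO control wells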
Target sequence (Q9NP58 whole entry, looked up): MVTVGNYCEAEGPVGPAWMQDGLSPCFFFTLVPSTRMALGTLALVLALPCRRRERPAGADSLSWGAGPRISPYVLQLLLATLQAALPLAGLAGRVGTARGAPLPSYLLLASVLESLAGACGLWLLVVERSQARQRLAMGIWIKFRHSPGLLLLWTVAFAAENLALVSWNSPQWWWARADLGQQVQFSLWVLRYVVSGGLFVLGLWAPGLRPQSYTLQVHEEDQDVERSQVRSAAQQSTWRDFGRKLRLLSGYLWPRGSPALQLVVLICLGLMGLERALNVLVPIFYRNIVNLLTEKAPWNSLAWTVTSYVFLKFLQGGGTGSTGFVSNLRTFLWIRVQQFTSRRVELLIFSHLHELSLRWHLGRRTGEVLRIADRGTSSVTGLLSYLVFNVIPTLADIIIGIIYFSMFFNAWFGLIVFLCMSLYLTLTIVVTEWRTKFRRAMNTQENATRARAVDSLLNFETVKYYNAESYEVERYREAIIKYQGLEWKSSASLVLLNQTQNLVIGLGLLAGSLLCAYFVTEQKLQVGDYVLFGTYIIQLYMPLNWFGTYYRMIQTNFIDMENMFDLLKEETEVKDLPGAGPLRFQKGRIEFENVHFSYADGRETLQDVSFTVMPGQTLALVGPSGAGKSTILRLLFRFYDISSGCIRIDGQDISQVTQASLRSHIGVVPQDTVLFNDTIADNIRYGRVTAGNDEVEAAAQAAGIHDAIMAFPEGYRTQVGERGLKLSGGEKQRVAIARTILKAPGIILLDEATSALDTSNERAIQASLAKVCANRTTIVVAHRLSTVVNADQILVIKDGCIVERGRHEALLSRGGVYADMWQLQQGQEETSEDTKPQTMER
CHT block: inhibitors of human choline transporter CHT | CHT-expressing cells, membrane potential dye, choline response; stronger effect = lower value | 310,000 compounds, 0.86% hits | B-score at 10 µM | Q9GZV3 | AID 488975;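 active = B-score over 3 SD under the library average, and starting fluorescence ratio not unusually high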;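 also: choline stimulus applied at its EC90 after an EC20 pre-addition; B-score computed on integrated fluorescence ratio after choline addition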
TNAP inh no acc: blocks human TNAP activity with no phosphate acceptor present | P05186 | purified TNAP, CDP-star luminescence, 30 min | inhibition, % at 20 µM | 200,000 compounds, 0.26% hits;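 active = tissue-nonspecific alkaline phosphatase inhibition above about 50% at 20 µM in the single-dose screen, limit read from the data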;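 also: 0% = DMSO negative control and 100% = EDTA positive control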
TNAP inh hiacc: TNAP (human) inhibition, high acceptor; AID 1135; inhibition, % at 20 µM; 200,000 compounds, 0.03% hits; P05186; purified TNAP, CDP-star luminescence, 1 M DEA;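 active = over 50% inhibition of tissue-nonspecific alkaline phosphatase at 20 µM in the single-dose screen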;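 also: plate controls were DMSO wells for no effect and EDTA-quenched wells as full inhibition for full effect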
TNAP act hi DEA: TNAP (human) activation, high acceptor. purified TNAP, CDP-star luminescence, 1 M DEA, 30 min; stronger effect = higher value; 0 = EDTA background, 1 = DMSO-only activity. AID 1136. 200,000 tested, under 10 active. activation factor at 20 µM;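 active = activation factor at least 2 at 20 µM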
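system = human TNAP | amount = enzyme diluted 1/800 final | reagent = 100 µM CDP-star substrate | signal = luminescent substrate turnover signal | dosing = one dose, 20 µM | benchmarks = EDTA negative control, DMSO positive control | measure = activation factor | timing = 30 min reaction, room temperature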
CHT activ conf: human CHT activation, confirmatory screen; shares compounds with CHT PAM; CHT-expressing cells, membrane potential dye fluorescence (FDSS); % of choline EC20–EC90 response window; HEK293 expressing CHT LV-AA mutant; choline added at its EC20; activation, % at 10 µM; 2,500 compounds, 91% hits;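 active = primary screen active, with duplicate mean activation above negative control mean plus 3 SD, cut at about 11% in these data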
HEK293 MP dye: CHT activator counter-screen hit in parental HEK293 cells. shares compounds with CHT PAM. 2,500 compounds, 62% hits. membrane potential dye fluorescence (FDSS); measured after EC20 choline addition. AID 623908. ratio readout change at 10 µM, hits read low;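 active = duplicate-averaged ratio beyond 3 SD from buffer wells, up or down, though filed actives are nearly all decreases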
* hit, by the source's call; i = inactive; . = no result given.

SMILES	CHT PAM	ABCB6 inh 2	CHT block	TNAP inh no acc	TNAP inh hiacc	TNAP act hi DEA	CHT activ conf	HEK293 MP dye
O=C(c1ccc(COCC(F)(F)F)o1)N1CCCC1	i	93	i	-9	-6	1.1	.	.
Cc1ccc(OCCn2c(=O)n(C)c3ccccc32)cc1	i	98	i	-8	-6	1.1	.	.
O=C(NCC(c1ccco1)N1CCc2ccccc21)c1ccccc1Cl (configuration not stated)	9.4*	95	i	.	.	.	29*	i
CCOc1cc(/C=C/C(=O)N(CC)CC(=O)NCc2cccs2)cc(Cl)c1OC	i	96	i	.	.	.	.	.
CCN(CC)C(=O)N1CCN(S(=O)(=O)c2ccc(C)cc2)CC1	i	98	i	-8	-3	1	.	.
COc1ccc(CN(C)C(C)C(=O)Nc2cccc3ccccc23)cc1 (configuration not stated)	i	100	i	.	.	.	4	i
CC(C)CC(c1nnnn1C1CCCC1)N1CCN(C(=O)c2ccco2)CC1 (configuration not stated)	i	91	i	-10	-3	1	.	.
O=C(c1ccco1)N(CCC(c1ccccc1)c1ccco1)Cc1ccccc1 (configuration not stated)	6.4*	99	i	-4	-2	1	40*	i
CCc1ccc(NC(=O)CSc2nc3ccccc3c(=O)n2CCCN2CCC(C)CC2)cc1	i	105	i	-38	-8	1.1	17*	i
CC(C)N(Cc1ccccc1)C(=O)C1CCCN(c2ncnc3c2nc2n3CCCCC2)C1 (configuration not stated)	i	92	i	.	.	.	.	.
C[C@H](O)[C@@H]1CN2CCc3c([nH]c4ccccc34)[C@@H]2C[C@@H]1N(C)C(=O)NC1CCCCC1	.	102	.	.	.	.	.	.
Cc1ccc(COn2c(-c3ccc(Cl)cc3Cl)nc3ncccc32)cc1	6.6*	100	i	1	2	1	31*	i
CCOC(=O)C1CCN(C(=O)COC(=O)/C=C/c2cccc(OC)c2OC)CC1	.	93	.	.	.	.	.	.
CCOC(=O)CC1C(=O)NCCN1C(=O)c1cc2c(=O)n3cccc(C)c3nc2s1 (configuration not stated)	6.8*	93	i	-8	0	1	17*	-37*
Cc1cc(=O)oc2cc(OCCCC[n+]3ccccc3)ccc12	i	98	i	.	.	.	62*	-38*
C/C(=N\NC(=O)c1cc(-c2ccc(C)s2)[nH]n1)c1ccco1	i	99	i	-96	6	0.9	.	.
C(=N\Nc1nn2cnnc2c2ccccc12)/c1ccco1	i	96	i	-13	-3	1	35*	-28*
COc1ccc(C(CNc2ncnc3sc(C)c(C)c23)N(C)C)cc1 (configuration not stated)	i	97	i	.	.	.	.	.
CN1CCN(C(=O)c2cc(=O)c3cc(Cl)cc(Cl)c3o2)CC1	i	105	i	.	.	.	43*	-42*
CC(C)(C)c1ccc(C(=O)NCCCNC(=O)c2ccco2)cc1	i	159	i	.	.	.	.	.
O=C(CC1C=Cc2ccccc2N1C(=O)c1ccccc1)c1ccccc1 (configuration not stated)	10*	89	i	.	.	.	26*	i
Cc1nc(CCNC(=O)C2CCC(=O)N(Cc3ccc(Cl)cc3)C2)sc1C (configuration not stated)	.	97	.	.	.	.	.	.
COc1ccc(-c2[nH]ncc2CN2CCN(C(=O)c3ccco3)CC2)cc1F	i	98	i	30	-3	1	.	.
CN(C(=O)c1cc(-n2cnnc2)ccc1Cl)c1ccccc1	i	89	i	-9	0	1	.	.
COc1ccc(-n2c(-c3ccc(Br)cc3)c[n+]3c2SC(C)C3)cc1 (configuration not stated)	i	95	i	-13	-7	1.1	36*	-52*
SMILES	CHT PAM	ABCB6 inh 2	CHT block	TNAP inh no acc	TNAP inh hiacc	TNAP act hi DEA	CHT activ conf	HEK293 MP dye
COc1ccc(-c2[nH]ncc2/C=N\NS(=O)(=O)c2ccc(Cl)cc2)cc1	i	101	i	13	-2	1	.	.
Cn1c(=O)c2c(-c3ccccc3)n(CCCN3CCOCC3)cc2n(C)c1=O	i	98	i	-11	-2	1	79*	-52*
Brc1ccc(-c2csc3ncnc(-n4nnc5ccccc54)c23)cc1	i	103	i	-6	-4	1	.	.
O=C(c1cccc(C(F)(F)F)c1)C1CCCN(Cc2cccn2-c2ccccn2)C1 (configuration not stated)	12*	93	i	-5	-2	1	-5	i
O=c1[nH]c(-c2ccc(F)cc2)nc2c1sc(=S)n2-c1ccccc1	i	98	i	-6	-5	1	.	.
COc1ccc(C(C)=O)cc1CSc1nnc2c(Cl)cc(Cl)cn12	9.6*	98	i	-6	-1	1	84*	-89*
Cc1[nH]c2ccccc2c1C(=O)C(=O)NCc1nnnn1-c1ccc(F)c(F)c1	.	95	.	.	.	.	.	.
Cc1nc2c(C)cccc2c2c1CCN2c1ccccc1F	i	101	i	.	.	.	47*	-54*
c1cncc(-c2nc(NCC3CCCO3)c3ccccc3n2)c1 (configuration not stated)	i	99	i	.	.	.	22*	-33*
CC(=O)NC(CC(=O)OC(C)C(=O)Nc1ncc(Cl)cc1Cl)c1ccccc1 (configuration not stated)	i	99	i	.	.	.	.	.
CCN(c1ccccc1)S(=O)(=O)c1ccc(Cl)c(C(=O)NC2CCN(Cc3ccccc3)CC2)c1	.	96	.	.	.	.	.	.
CC(=O)c1ccc(NC(=O)CSc2ccc3nnc(-c4ccccn4)n3n2)cc1	i	99	i	.	.	.	49*	-46*
COc1ccc(S(=O)(=O)N2CCOC2CNC(=O)C(=O)NCCc2ccc(S(N)(=O)=O)cc2)cc1 (configuration not stated)	i	100	i	.	.	.	.	.
C=CCOc1ccc(Br)cc1CNCCCN1CCOCC1	i	104	i	-5	-3	1	29*	i
CCC(=O)N1CCN(c2ccccc2NC(=O)c2ccc([N+](=O)[O-])o2)CC1	8.9*	100	i	.	.	.	12*	i
COc1ccc(CCNC(=O)C2CCN(Cc3nc(-c4cccc(Cl)c4)oc3C)CC2)cc1OC	i	101	i	-28	-10	1.1	30*	-36*
COc1ccc(NC(=O)Cn2ccc3c(OC)cccc3c2=O)cc1	i	93	i	.	.	.	5	i
C[n+]1ccc(C(=O)NCCC[N+](C)(C)C)cc1/C=N/O	7.3*	96	i	-7	-4	1	44*	-31*
